Experimental data as given in ChEMBL document CHEMBL1153405, “Complementary three-dimensional quantitative structure-activity relationship modeling of binding affinity and functional potency: a study on alpha4beta2 nicotinic ligands” (J Med Chem, 2009).

Assays:
[1] = molecular target: T1, Neuronal acetylcholine receptor; alpha4/beta2 (Homo sapiens, UniProt P17787+P43681); assay: Agonist activity at human alpha4beta2 nAChR expressed in HEK293 cells assessed as intracellular calcium level by FLIPR assay; assay type: functional, cell-based
T1 sequence (P17787 whole entry): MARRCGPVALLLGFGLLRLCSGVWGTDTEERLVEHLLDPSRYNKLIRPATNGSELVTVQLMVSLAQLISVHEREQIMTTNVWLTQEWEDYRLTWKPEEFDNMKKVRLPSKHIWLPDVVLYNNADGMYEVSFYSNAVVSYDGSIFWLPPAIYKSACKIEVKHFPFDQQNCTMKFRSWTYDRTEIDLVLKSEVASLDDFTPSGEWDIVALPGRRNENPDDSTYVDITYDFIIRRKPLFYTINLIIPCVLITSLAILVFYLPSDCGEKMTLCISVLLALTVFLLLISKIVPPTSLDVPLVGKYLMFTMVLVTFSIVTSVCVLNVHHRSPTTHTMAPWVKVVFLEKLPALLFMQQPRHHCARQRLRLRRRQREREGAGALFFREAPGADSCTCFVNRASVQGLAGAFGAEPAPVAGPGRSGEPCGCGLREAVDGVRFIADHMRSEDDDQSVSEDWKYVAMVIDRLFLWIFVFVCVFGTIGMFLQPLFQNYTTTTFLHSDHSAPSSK
T1 sequence (P43681 whole entry): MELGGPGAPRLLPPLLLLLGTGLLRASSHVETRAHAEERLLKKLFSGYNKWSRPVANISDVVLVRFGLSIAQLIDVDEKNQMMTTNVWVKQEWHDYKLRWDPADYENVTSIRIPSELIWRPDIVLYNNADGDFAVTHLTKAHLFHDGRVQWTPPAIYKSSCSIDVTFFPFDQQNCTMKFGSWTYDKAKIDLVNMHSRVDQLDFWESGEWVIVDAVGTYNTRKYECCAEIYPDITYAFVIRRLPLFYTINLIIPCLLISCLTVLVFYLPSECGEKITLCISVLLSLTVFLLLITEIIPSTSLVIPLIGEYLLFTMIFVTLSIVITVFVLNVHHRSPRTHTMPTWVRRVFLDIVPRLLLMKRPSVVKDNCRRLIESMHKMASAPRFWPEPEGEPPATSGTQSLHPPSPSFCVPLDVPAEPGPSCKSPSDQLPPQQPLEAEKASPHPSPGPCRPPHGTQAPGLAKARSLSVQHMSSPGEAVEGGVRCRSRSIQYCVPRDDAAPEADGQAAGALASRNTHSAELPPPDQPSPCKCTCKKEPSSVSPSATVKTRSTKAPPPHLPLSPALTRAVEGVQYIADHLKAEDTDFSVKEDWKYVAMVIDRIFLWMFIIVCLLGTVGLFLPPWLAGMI
How it was run: (§1)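 HEK-293 cells stably expressing human α4β2 (subunits cloned from IMR32) were grown in DMEM with 10% FBS at 37 °C and 5% CO2. They were plated on poly-D-lysine for 24 h, then loaded with 2 µM fluo-4/AM for 1.5 h at room temperature. Cells were washed into NMDG Ringer (10 mM CaCl2, pH 7.4) and read by FLIPR at 100 pM–100 µM. Background-subtracted responses were normalized to 100 µM (-)-nicotine, giving pEC50 and maximal efficacy; n = 4-8.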

[2] = molecular target: T1, Neuronal acetylcholine receptor; alpha4/beta2; assay: Displacement of [3H]cytisine from human alpha4beta2 nAChR expressed in HEK293 cells; assay type: cell-based
[3] = molecular target: T1, Neuronal acetylcholine receptor; alpha4/beta2; assay: Intrinsic activity at human alpha4beta2 nAChR expressed in HEK293 cells assessed as intracellular calcium level by FLIPR assay relative to (-)nicotine; assay type: cell-based; how it was run: as §1

SMILES	EC50 [1] [nM]	IC50 [2] [nM]	Efficacy [3] [%]
Brc1cncc(N2CCCNCCC2)c1	182	2.82	73
COc1cncc(N2CCCNCCC2)c1	120	1	89
Cc1ncc(N2CCNCC2)cc1Cl	26900	525	74
Clc1cc(N2CCCNCC2)cnc1Br	15.1	1.41	102
Clc1ncc(N2CCCNCC2)cc1Br	57.5	1.41	85
Brc1ccc(N2CCCNCC2)cn1	64.6	1	88
c1cncc(OC2CCNC2)c1 (stereo not drawn)	28800	100	54
C/C=C\Oc1cncc(N2CCCNCC2)c1	2090	1.29	45
CCOc1cc(N2CCCNCC2)cnc1Br	257	0.871	78
COc1ccc(N2CCCNCC2)cn1	11000	170	88
COCCOc1cncc(N2CCCNCC2)c1	8710	2.4	42
C1=C(c2cccnc2)CC2CCCC1N2 (stereo not drawn)	1200	4.47	34
COc1cc(N2CCCNCC2)cnc1Cl	91.2	0.676	116
Brc1ccc(N2CCNCC2)cn1	2510	182	129
Oc1cc(N2CCCNCC2)cnc1I	479	21.9	104
NC(=O)c1cncc(N2CCCNCC2)c1	12900	20	56
C=COc1cncc(N2CCCNCC2)c1	1100	5.01	61
c1ccc2ncc(N3CCCNCC3)cc2c1	3630	6.61	33

SMILES	EC50 [1] [nM]	IC50 [2] [nM]	Efficacy [3] [%]
CCSc1ccc(N2CCCNCC2)cn1	4470	170	53
Brc1ccc(N2CCCNCCC2)cn1	1.29	0.447	139
Clc1cncc(OC2CCCNC2)c1 (stereo not drawn)	1410	240	15
COc1cncc(C2=CC3CCCC(C2)N3)c1 (stereo not drawn)	4370	3.02	13
COc1cncc(N2CCCNCC2)c1	1410	1.91	66
C=COc1cc(N2CCCNCCC2)cnc1Br	240	0.38	90
c1cncc(N2CCCNCCC2)c1	36.3	0.891	78
C=COc1cncc(N2CCNCC2)c1	7590	191	18
C1=C(c2cccnc2)CC2CCC1N2 (stereo not drawn)	1000	6.76	66
Clc1cncc(N2CCNCC2)c1	22900		41
C=COc1cc(N2CCCNCC2)cnc1Br	110	0.646	80
COc1cc(N2CCNCC2)cnc1Br	17000		68
c1cncc(OC2CCCNC2)c1 (stereo not drawn)	32400	191	22
Clc1cncc(N2CCCNCCC2)c1	170	2	103
Clc1ncc(N2CCNCC2)cc1Br	7940	229	98
c1cncc(OC[C@@H]2CCN2)c1		1.51	
c1cncc(N2CCCNCC2)c1	229		94
Oc1cncc(N2CCCNCC2)c1	141	2.4	120
